The results in this text go back to ChEMBL document CHEMBL1240421, “Synthesis and evaluation of graveoline and graveolinine derivatives with potent anti-angiogenesis activities” (Eur J Med Chem, 2010).

Assay [1] is described as follows: Cytotoxicity against human GLC82 cells after 48 hrs by MTT assay. It is filed as functional, cell-based. To be noted: GLC82, 48 h. In outline: (§1)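 Cells seeded at 5000 per well, exposed to a range of concentrations. MTT step, then 4 h further incubation. Formazan dissolved in DMSO, OD read at 490 nm. Triplicate wells; IC50 taken from curves of mean OD versus concentration.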
A general note: Formazan colour is commonly taken as a measure of viable cells.

For assay [2], the system named is NCI-H460. As to the kind of experiment: Cytotoxicity against human NCI-H460 cells after 48 hrs by MTT assay. The assay is classed as functional, cell-based. The note with it: NCI-H460, 48 h. Put shortly: as §1
The subject of assay [3] is HUVEC. The experiment in a line: Cytotoxicity against HUVEC cells after 48 hrs by MTT assay. To be noted: Homo sapiens. It is filed as cell-based. In outline:
as §1

The subject of assay [4] is HUVEC. The experiment in a line: Inhibition of HUVEC cell adhesion to collagen at 15 uM. To be noted: Homo sapiens.
Assay [5] concerns HUVEC. The experiment in a line: Inhibition of HUVEC cell adhesion to collagen at 30 uM after 3 hrs.
The species entered for assay [6] is Gallus gallus. As to the kind of experiment: Antiangiogenic activity in fertilized chicken eggs at 30 ug/10 uL after 48 hrs by CAM assay. To be noted: Egg. The assay is classed as functional. In outline: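 Test agent applied to the chick CAM at 30 µg/10 µL, 10 eggs per treatment; 0.9% NaCl as negative control, thalidomide as positive control. After 48 h, CAMs fixed in 4% paraformaldehyde, vessels counted in three random microscope fields around the filter disc.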

Assay [7] deals with HUVEC. The experiment in a line: Inhibition of HUVEC cell adhesion to collagen at 15 uM after 1 hr. The note with it: Homo sapiens. The assay is classed as functional, cell-based. Put shortly:
(§2)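 Wells coated overnight at room temperature with rat tail tendon type I collagen in PBS, blocked with 0.2% BSA for 2 h at 37 °C. HUVEC resuspended in DMEM and added at 10⁴ cells/ml with compound, incubated 1 or 3 h at 37 °C. After washing, attached cells stained with 0.2% crystal violet and solubilized in 2% SDS; OD at 570 nm. Triplicate wells, three independent experiments.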

For assay [8], the system named is HUVEC. The experiment in a line: Inhibition of HUVEC cell adhesion to collagen at 30 uM after 1 hr. It is filed as functional. The note with it: Homo sapiens. In outline:
as §2

For assay [9], the system named is HUVEC. As to the kind of experiment: Inhibition of HUVEC cell adhesion to collagen at 15 uM after 3 hrs. The assay is classed as functional. To be noted: Homo sapiens. In outline: as §2
The subject of assay [10] is HUVEC. As to the kind of experiment: Inhibition of migration of HUVEC cellss at 15 to 30 uM. It is filed as functional, Homo sapiens. Put shortly: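 Scratch-wound assay: HUVEC plated at 20 000 cells per well, monolayer scraped with a rubber policeman, then incubated 24 h with or without compound. Two random pictures per wound; migration area measured. Triplicate measurements, at least three experiments.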

Activity calls are given as the source filed them. The rule behind the calls is not given here.

For the compound `COc1ccc(-c2cc(NCCO)c3ccccc3n2)cc1`, the 50% inhibitory concentration (IC50) in assay [1] amounted to 56.2 µM; in assay [2], 38.3 µM; in assay [3], 74.1 µM. In [4], at 15 µM the inhibition was 54.1%. For the same compound, in assay [5], the “inhibition (INH)” value was 54.9%.

In the case of `Cc1ccc(-c2cc(Cl)c3ccccc3n2)cc1`, the IC50 in assay [1], in assay [2] and in [3] was over 100 µM throughout. In assay [4], testing at 15 µM gave an inhibition of 39%. For the same compound, the “inhibition (INH)” value in [5] amounted to 35.2%.

Regarding `Cc1ccc(-c2cc(=O)c3ccccc3n2C)cc1`, the IC50 in assay [1], in assay [2] and in assay [3] was over 100 µM in each case. The same compound returned an inhibition at 15 µM in assay [4] of 30.3%. In addition, the “inhibition (INH)” value in assay [5] is recorded as 8.1%.

In the case of `Cc1ccc(-c2cc(NCCO)c3ccccc3n2)cc1`, the values for the half-inhibitory concentration (IC50) in [1], in assay [2] and in [3] were 61.1 µM, 53.7 µM and 73.7 µM, respectively. Also, the outcome in assay [6] was Active. This compound gave an inhibition at 15 µM in assay [4] of 38.3%. For the same compound, in assay [5], the “inhibition (INH)” value is listed as 40%.

Take `Cc1ccc(-c2cc(NCCCN3CCOCC3)c3ccccc3n2)cc1`: the IC50 in assay [1] was 49.5 µM; in assay [2], 11.5 µM; in assay [3] it was 45.2 µM. Also, in assay [6], the result was Active. In [4], this compound showed an inhibition at 15 µM of 47.2%. The “inhibition (INH)” value in [5] is 49.2%.

Regarding `CN(C)CCCNCc1ccc(-c2cc(=O)c3ccccc3n2C)cc1`, the 50% inhibitory concentration (IC50) in assay [1] was over 100 µM; in [2], over 100 µM; in [3], 99.7 µM. Besides, in assay [4], the inhibition at 15 µM is 31.9%. Besides, in [5], the “inhibition (INH)” value worked out at 42%.

Turning to `Cc1ccc(-c2cc(NCCN(C)C)c3ccccc3n2)cc1`, the values for the 50% inhibitory concentration (IC50) in assay [1], in [2] and in assay [3] were 20.6 µM, 6.1 µM and 30.3 µM, respectively. In addition, the outcome in assay [6] was Active. This compound also returned an inhibition at 15 µM in assay [4] of 52.2%. Besides, in assay [5], the “inhibition (INH)” value is listed as 48.2%.

With `Clc1cc(-c2ccc(CNCCCN3CCOCC3)cc2)nc2ccccc12`, the IC50 in assay [1] was found to be 30.6 µM; in assay [2], 21.1 µM; in [3] it was 22.4 µM. The same compound displayed an inhibition at 15 µM in [4] of 67.8%. The “inhibition (INH)” value in [5] turned out to be 72.3%.

With `c1ccc2c(NCCCN3CCOCC3)cc(-c3ccc(CNCCCN4CCOCC4)cc3)nc2c1`, the IC50 is 34.4 µM in assay [1], 42.3 µM in assay [2], 56.5 µM in [3] and over 100 µM in assay [7]. Further, the inhibition at 30 µM in [8] stood at 15.8%. Also, 15 µM produced 46.2% inhibition in [9]. For the same compound, in assay [10], the “inhibition (INH)” value is recorded as 49.2%.

Regarding `COc1cc(-c2ccc(C)cc2)nc2ccccc12`, the IC50 in assay [1], in assay [2] and in assay [3] was over 100 µM each time. In addition, testing at 15 µM in assay [4] gave an inhibition of 35.4%. For the same compound, the “inhibition (INH)” value in assay [5] is on record as 20.3%.

For `Cc1ccc(-c2cc(NCCCO)c3ccccc3n2)cc1`, the figures for the IC50 in assay [1], in [2] and in assay [3] were 60.3 µM, 48.1 µM and 63.5 µM, respectively. Further, the result in [6] was Active. The inhibition at 15 µM in assay [4] came out at 44.2%. Moreover, the “inhibition (INH)” value in [5] turned out to be 33.8%.

Take `COc1ccc(Nc2cc(-c3ccc(C)cc3)nc3ccccc23)cc1`: the values for the IC50 in assay [1], in [2] and in assay [3] were 34.2 µM, 24.2 µM and 14.3 µM, respectively. Moreover, in assay [6], the outcome was Active. Besides, at 15 µM the inhibition in assay [4] was 42.4%. For the same compound, the “inhibition (INH)” value in assay [5] is 48.1%.

As for `COc1ccc(-c2cc(NCCCO)c3ccccc3n2)cc1`, the results for the IC50 in assay [1], in assay [2] and in [3] were 40.9 µM, 24 µM and 47.6 µM, respectively. In assay [4], the inhibition at 15 µM came to 45.3%. Also, in [5], the “inhibition (INH)” value is 56.4%.

As for `COc1ccc(-c2cc(Cl)c3ccccc3n2)cc1`, the 50% inhibitory concentration (IC50) in assay [1], in [2] and in [3] was over 100 µM in each case. This compound also had an inhibition at 15 µM in assay [4] of 52.6%. In addition, the “inhibition (INH)” value in assay [5] is given as 48.2%.

As for `COc1cc(-c2ccc(CO)cc2)nc2ccccc12`, the IC50 in [1], in assay [2] and in assay [3] was over 100 µM throughout. Further, testing at 15 µM in [4] gave an inhibition of 27.5%. Also, in assay [5], the “inhibition (INH)” value came to 19.4%.

In the case of `COc1cc(-c2ccc(COC(=O)c3cccs3)cc2)nc2ccccc12`, the 50% inhibitory concentration (IC50) in [1], in assay [2] and in assay [3] was over 100 µM in each case. This compound showed an inhibition at 15 µM in assay [4] of 37.4%. Further, in [5], the “inhibition (INH)” value is 27.4%.

For orientation: IC50 means the concentration at which inhibition is half-maximal. The low end stands for greater potency, the high end for weaker potency. One may read the inhibition as the share of the control response that was lost under treatment. Lower therefore signals a response near the control.
